Our source for the solubility and Ki values is ChEMBL document CHEMBL1127779, “Stereospecific synthesis of peptidyl alpha-keto amides as inhibitors of calpain” (J Med Chem, 1994).

Molecules are shown by their SMILES. Converted amounts (≈) assume the structure as drawn. Non-standard residues stand in square brackets, D forms with d. Residues, ends and D or L forms follow the SMILES beside them. ξ: configuration not given here. *: point of attachment. Cbz = O=C(OCc1ccccc1)*; ξNva = CCCC(N)C(=O)O

Usually Ki stands for a measure of affinity in units of concentration, obtained from inhibition or displacement.

Data set [1] in a line: Tested for solubility of the compound. In kind it is ADME. The note with it: read-out: S. The gist of the method:
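The DMA stock was diluted in 0.9% saline to 3% DMA (inhibitor ≤0.9 mg/mL) and brought to pH 2.75 with 0.1 N HCl. It was sonicated 5 min, held 15 min at room temperature and centrifuged 5 min at 16500g. Supernatant concentration came from C4 reverse-phase HPLC (60 °C, 210 nm) peak area, calibrated against standards in acetonitrile.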

For data set [2], the target named is T1, Calpain-2 catalytic subunit (Bos taurus, UniProt Q27971).
T1 sequence (Q27971 whole entry): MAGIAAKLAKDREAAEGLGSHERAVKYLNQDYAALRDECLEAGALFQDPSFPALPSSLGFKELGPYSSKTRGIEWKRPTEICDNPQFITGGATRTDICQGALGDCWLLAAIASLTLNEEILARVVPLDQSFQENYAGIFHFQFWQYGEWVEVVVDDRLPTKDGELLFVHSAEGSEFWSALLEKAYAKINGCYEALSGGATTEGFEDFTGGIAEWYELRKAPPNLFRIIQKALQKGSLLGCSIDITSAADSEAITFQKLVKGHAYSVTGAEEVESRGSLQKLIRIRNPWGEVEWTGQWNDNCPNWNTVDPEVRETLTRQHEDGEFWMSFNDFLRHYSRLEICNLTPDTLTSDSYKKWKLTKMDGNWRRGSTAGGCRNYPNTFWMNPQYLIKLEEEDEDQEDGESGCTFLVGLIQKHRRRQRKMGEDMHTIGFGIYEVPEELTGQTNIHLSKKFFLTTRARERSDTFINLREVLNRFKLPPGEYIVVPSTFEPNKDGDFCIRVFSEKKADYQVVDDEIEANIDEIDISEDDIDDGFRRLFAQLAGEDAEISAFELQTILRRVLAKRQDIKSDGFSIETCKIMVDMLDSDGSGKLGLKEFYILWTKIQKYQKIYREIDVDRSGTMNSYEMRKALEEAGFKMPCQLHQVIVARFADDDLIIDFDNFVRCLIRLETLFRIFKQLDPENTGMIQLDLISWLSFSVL
Description: Tested for inhibitory activity on bovine calpain 2 from heart.

Consider `CCS(=O)(=O)CCNC(=O)C(=O)[C@@H](Cc1ccccc1)NC(=O)[C@H](CC(C)C)NC(=O)OCc1ccccc1`, for which the solubility in data set [1] amounted to 730 µg/mL (≈ 1300 µM). Molecule `CCCC(NC(=O)[C@H](CC(C)C)NC(=O)OCc1ccccc1)C(=O)NCC` (stereo partly drawn) (Cbz-Leu-[ξNva]-NHEt) yielded a Ki in data set [2] of 50 nM.
